Measured values published in ChEMBL document CHEMBL1130129, “Immunologically specific activation of a cephalosporin derivative of mitomycin C by monoclonal antibody beta-lactamase conjugates” (J Med Chem, 1997).

Experiments:
[1] = target: Beta-lactamase (Enterobacter cloacae) (UniProt P05364); experiment: Determination of kinetic constant (Kcat) for hydrolysis by beta-lactamase from Enterobacter cloacae P99
Outline: (§1)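 Purified E. cloacae β-lactamase (0.1 µg/mL) added to prodrug in PBS pH 7.2 containing 12.5 µg/mL bovine serum albumin, 23 °C; β-lactam hydrolysis followed by loss of absorbance at 260 nm. Initial velocities taken from linear portions of absorbance-time plots and used to derive kinetic constants.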

[2] = Ratio of kinetic constants for hydrolysis by beta-lactamase from Enterobacter cloacae P99 (kcat/Km); design: unit not given here; outline: as §1

Beta-lactamase (Enterobacter cloacae), sequence (P05364 21-381 limits assumed): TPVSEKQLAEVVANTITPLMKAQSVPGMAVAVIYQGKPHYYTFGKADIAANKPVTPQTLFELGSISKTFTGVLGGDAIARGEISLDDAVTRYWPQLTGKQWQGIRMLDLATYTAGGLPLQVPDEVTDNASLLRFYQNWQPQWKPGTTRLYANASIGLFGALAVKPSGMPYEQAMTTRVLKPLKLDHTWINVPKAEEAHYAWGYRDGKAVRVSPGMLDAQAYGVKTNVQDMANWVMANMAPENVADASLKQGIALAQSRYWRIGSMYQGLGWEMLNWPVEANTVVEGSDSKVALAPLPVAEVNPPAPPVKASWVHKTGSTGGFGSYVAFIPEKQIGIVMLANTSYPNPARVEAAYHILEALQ

SMILES | k cat [1] | Ratio [2]
CO[C@@]12[C@H](COC(N)=O)C3=C(C(=O)C(C)=C(NCC4=C(C(=O)O)N5C(=O)[C@@H](NC(=O)CCCC(=O)O)[C@H]5SC4)C3=O)N1C[C@@H]1N[C@@H]12 | 248 s⁻¹ | 2.1
COc1cccc2c1C(=O)c1c(O)c3c(c(O)c1C2=O)C[C@@](O)(C(=O)CO)C[C@@H]3OC1CC(NC(=O)OCC2=C(C(=O)O)N3C(=O)[C@@H](NC(=O)CCCC(=O)O)[C@H]3SC2)C(O)C(C)O1 (some centres undefined) |  | 2.5
CO[C@@]12[C@H](COC(N)=O)C3=C(C(=O)C(C)=C(NCC4=C(C(=O)O)N5C(=O)[C@@H](NC(=O)Cc6ccccc6)[C@H]5SC4)C3=O)N1C[C@@H]1N[C@@H]12 | 476 s⁻¹ | 9.7
O=C(O)CCCC(=O)N[C@@H]1C(=O)N2C(C(=O)O)=C(COC(=O)Nc3ccc(N(CCCl)CCCl)cc3)CS[C@H]12 | 337 s⁻¹ | 7.8
O=C(Cc1ccccc1)N[C@@H]1C(=O)N2C(C(=O)O)=C(COC(=O)Nc3ccc(N(CCCl)CCCl)cc3)CS[C@H]12 | 119 s⁻¹ | 17
